Experimental data: ChEMBL document CHEMBL4732065 (Eur J Med Chem, 2021)
Values after ≈ are worked out from the molar mass of the structure shown.

How the values were obtained:
Cytochrome P450 1B1 [1] = biological target: T1, Cytochrome P450 1B1 (Homo sapiens, UniProt Q16678); test: Inhibition of recombinant human CYP1B1 using 7-ethoxyresorufin as substrate after 35 mins in presence of NADP+ by EROD assay
T1 sequence (Q16678 whole entry): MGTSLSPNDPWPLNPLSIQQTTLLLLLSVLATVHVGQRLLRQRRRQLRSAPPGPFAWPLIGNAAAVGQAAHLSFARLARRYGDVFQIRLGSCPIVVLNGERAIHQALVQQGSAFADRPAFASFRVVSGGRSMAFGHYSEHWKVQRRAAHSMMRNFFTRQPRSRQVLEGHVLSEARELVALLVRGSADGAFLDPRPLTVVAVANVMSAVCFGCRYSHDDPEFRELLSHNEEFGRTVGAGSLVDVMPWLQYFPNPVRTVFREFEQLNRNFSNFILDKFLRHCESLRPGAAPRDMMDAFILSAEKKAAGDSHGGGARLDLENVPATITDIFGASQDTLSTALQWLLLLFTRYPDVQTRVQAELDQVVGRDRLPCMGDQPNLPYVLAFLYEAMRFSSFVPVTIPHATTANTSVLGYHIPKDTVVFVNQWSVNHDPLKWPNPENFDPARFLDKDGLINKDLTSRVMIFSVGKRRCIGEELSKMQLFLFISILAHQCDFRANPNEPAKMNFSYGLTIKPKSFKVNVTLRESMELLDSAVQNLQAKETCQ
Procedure, shortened: (§1)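 Recombinant human CYP1 Supersomes co-expressing P450 reductase; 20 fmol CYP1B1, 10 fmol CYP1A1 or 60 fmol CYP1A2 per well. Incubated at 37 °C (1B1 35 min, 1A1 15 min, 1A2 50 min).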

Cytochrome P450 1A2 = biological target: T2, Cytochrome P450 1A2 (Homo sapiens, UniProt P05177); test: Inhibition of recombinant human CYP1A2 using 7-ethoxyresorufin as substrate after 50 mins in presence of NADP+ by EROD assay; type: ADME; procedure, shortened: as §1
T2 sequence (P05177 whole entry): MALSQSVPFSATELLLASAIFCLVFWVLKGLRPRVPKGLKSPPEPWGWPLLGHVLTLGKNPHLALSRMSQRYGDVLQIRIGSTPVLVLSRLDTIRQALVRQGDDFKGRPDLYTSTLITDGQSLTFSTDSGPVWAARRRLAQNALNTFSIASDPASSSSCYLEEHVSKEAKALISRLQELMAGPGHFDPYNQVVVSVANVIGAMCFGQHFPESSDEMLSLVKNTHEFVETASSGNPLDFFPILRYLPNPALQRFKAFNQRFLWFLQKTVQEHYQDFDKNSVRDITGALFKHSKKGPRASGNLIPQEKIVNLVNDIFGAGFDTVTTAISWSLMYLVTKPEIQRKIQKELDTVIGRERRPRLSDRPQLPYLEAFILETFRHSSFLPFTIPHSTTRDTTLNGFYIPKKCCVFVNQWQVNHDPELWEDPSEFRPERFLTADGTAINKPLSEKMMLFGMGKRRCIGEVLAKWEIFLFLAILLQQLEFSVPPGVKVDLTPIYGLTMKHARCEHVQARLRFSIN

Homo sapiens [2] = organism: Homo sapiens; test: Selectivity index, ratio of IC50 for recombinant human CYP1A1 to IC50 for recombinant human CYP1B1
Homo sapiens [3] = organism: Homo sapiens; test: Selectivity index, ratio of IC50 for recombinant human CYP1A2 to IC50 for recombinant human CYP1B1
[4] = Water solubility of compound by HPLC analysis; type: physicochemical
Procedure, shortened: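 Compound stocks at 5 mg/mL in DCM/MeOH were diluted in MeOH to 125–2000 µg/mL (500–5000 µg/mL for the salt form) and run on C18 HPLC with detection at 360 nm for calibration. A 10 µL injection of supersaturated aqueous solution, diluted if needed, was then analysed. Solubility was calculated from the linear regression.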

Cytochrome P450 1A1 = biological target: T3, Cytochrome P450 1A1 (Homo sapiens, UniProt P04798); test: Inhibition of recombinant human CYP1A1 using 7-ethoxyresorufin as substrate after 15 mins in presence of NADP+ by EROD assay; type: ADME
T3 sequence (P04798 whole entry): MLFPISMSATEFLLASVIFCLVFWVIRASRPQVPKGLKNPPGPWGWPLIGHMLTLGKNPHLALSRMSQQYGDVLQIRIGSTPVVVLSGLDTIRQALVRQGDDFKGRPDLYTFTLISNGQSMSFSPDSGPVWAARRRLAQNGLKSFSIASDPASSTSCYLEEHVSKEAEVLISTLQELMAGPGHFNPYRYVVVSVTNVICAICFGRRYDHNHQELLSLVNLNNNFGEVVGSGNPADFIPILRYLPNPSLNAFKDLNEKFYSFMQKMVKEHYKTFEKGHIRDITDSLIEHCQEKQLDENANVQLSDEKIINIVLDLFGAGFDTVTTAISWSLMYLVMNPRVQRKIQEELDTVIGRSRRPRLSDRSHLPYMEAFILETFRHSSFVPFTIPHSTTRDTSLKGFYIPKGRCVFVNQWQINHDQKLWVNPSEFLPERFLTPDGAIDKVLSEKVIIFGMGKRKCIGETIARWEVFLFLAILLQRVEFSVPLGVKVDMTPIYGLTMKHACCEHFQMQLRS
Procedure, shortened: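 Recombinant human CYP1 Supersomes co-expressing P450 reductase; 20 fmol CYP1B1, 10 fmol CYP1A1 or 60 fmol CYP1A2 per well. Incubated at 37 °C (1B1 35 min, 1A1 15 min, 1A2 50 min). Stopped with cold methanol; fluorescence read at 544/590 nm; triplicates.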

Cytochrome P450 1B1 [5] = biological target: T1, Cytochrome P450 1B1; test: Potency index, ratio of IC50 of ANF to IC50 of compound for inhibition of human recombinant CYP1B1; conditions: read-out: Ratio IC50

SMILES	IC50 (Cytochrome P450 1B1 [1]) [nM]	IC50 (Cytochrome P450 1A2) [nM]	Ratio IC50 (Homo sapiens [2])	Ratio IC50 (Homo sapiens [3])	solubility [4] [µg/mL]	IC50 (Cytochrome P450 1A1) [nM]	selectivity ratio (Cytochrome P450 1B1 [5])
COc1ccc(OC)c2c1c(OC)cc1c(=O)cc(-c3ccc(N)nc3)oc12	0.98	108	31.4	110	311 (≈ 822 µM)	30.8	
COc1ccc(OC)c2c1c(OC)cc1c(=O)cc(-c3cncc(F)c3)oc12	0.98	141	18.1	144		17.7	5
COc1ccc(OC)c2c1c(OC)cc1c(=O)cc(-c3cncc(Br)c3)oc12	1.1	742	7.3	674		8	5
COc1ccc(OC)c2c1c(OC)cc1c(=O)cc(-c3ccc(F)cn3)oc12	0.07	> 1000	240	> 14300	< 5	16.8	84
O=c1cc(-c2ccccc2)oc2c1ccc1ccccc12 [ALPHA-NAPHTHOFLAVONE]					< 5		
COc1ccc(OC)c2c1c(OC)cc1c(=O)cc(-c3ccco3)oc12	1.2	67.2	11.5	56		13.8	
COc1ccc(OC)c2c1c(OC)cc1c(=O)cc(-c3cncc(C)c3)oc12	1.3	161	5.3	124		6.9	5
COc1ccc(OC)c2c1c(OC)cc1c(=O)cc(-c3ccc4ncccc4c3)oc12	1.8	> 1000	11.6	> 556		20.9	
COc1ccc(OC)c2c1c(OC)cc1c(=O)cc(-c3cccnc3N)oc12	175	> 1000	0.8	> 5.7		137	
COc1ccc(OC)c2c1c(OC)cc1c(=O)cc(-c3ccc(N)cn3)oc12	6	> 1000	11.1	> 167		66.6	
COc1ccc(OC)c2c1c(OC)cc1c(=O)cc(-c3ccnc(Br)c3)oc12	0.46	> 1000	58.5	> 2170		26.9	
COc1ccc(OC)c2c1c(OC)cc1c(=O)cc(-c3ccnnc3)oc12	2	> 1000	62.9	> 500		126	
